Reference: ChEMBL document CHEMBL1132072, “Synthesis, in vitro cytotoxicity and in vivo anti-inflammatory activity of long chain 3-amino-1,2-diols” (Bioorg Med Chem Lett, 1999)

Tests used:
[1] = test system: A2780; assay: In vitro inhibitory activity against human ovarian cancer A2780 cell line; assay type: functional, cell-based
Outline: (§1)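 Monolayer cultures in RPMI 1640 with 5% heat-inactivated FCS and 2 mM L-glutamine, 37 °C, 5% CO2. Seeded at 5,000–20,000 cells/well according to doubling time, in gentamicin-containing medium. Compounds dissolved in DMSO and tested at five 10-fold dilutions from a top final concentration of 10⁻⁴ M for 72 h. Cells were TCA-fixed and stained with SRB, with OD read at 492 nm (NCI protocol). IC50 is the concentration giving 50% growth inhibition.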

[2] = test system: Colon 26; assay: In vitro inhibitory activity against murine colon carcinoma C26-10 cell line; assay type: functional, cell-based; settings: Mus musculus; outline: as §1
[3] = test system: H322; assay: In vitro inhibitory activity against H322 human NSCLC cell line; assay type: functional, cell-based; settings: NCI-H322; outline: as §1
[4] = test system: Lewis lung carcinoma cell line; assay: In vitro inhibitory activity against LL murine NSCLC cell line;; assay type: functional, cell-based; settings: Mus musculus; outline: as §1
[5] = test system: UMSCC22B; assay: In vitro inhibitory activity against human and neck squamous cell carcinoma UMSCC-22B cell line; assay type: functional, cell-based; outline: as §1
[6] = test system: WiDr; assay: In vitro inhibitory activity against human colon carcinoma WiDr cell line;; assay type: functional, cell-based; outline: as §1
[7] = test system: Rattus norvegicus; assay: In vivo anti-inflammatory activity against carrageenan-induced paw edema assay in rats at dose 0.15 mM/kg; assay type: functional
Outline: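 Fisher 344 rats of either sex, excluding pregnant females, six animals per group with two groups per compound. Edema induced by intradermal injection of 0.1 mL of 2% carrageenin (type K100) in saline into the right paw. Compound given ip as a single 0.15 mmol/kg dose at the same time. Paw edema measured 3.5 h later. Indomethacin served as the reference drug.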

[8] = test system: Rattus norvegicus; assay: In vivo anti-inflammatory activity against carrageenan-induced paw edema assay in rats at dose 0.11 mM/kg; assay type: functional

| IC50 [1] | IC50 [2] | IC50 [3] | IC50 [4] | IC50 [5] | IC50 [6] | SMILES | Inhibition [7] | Inhibition [8] |
| --- | --- | --- | --- | --- | --- | --- | --- | --- |
| 2.71 µM | 3.97 µM | 1.71 µM | 3.47 µM | 2.34 µM | 3.47 µM | CCCCCCCCCCCCCCCCCC[C@H](N)[C@H](O)CO | 79.6% |  |
| 2.63 µM | 3.58 µM | 1.52 µM | 1.87 µM | 2.49 µM | 2.99 µM | CCCCCCCCCCCCCC[C@@H](N)[C@@H](O)CO | 85.3% |  |
| 32.8 µM | 21.5 µM | 24.4 µM | 10.6 µM | 3.5 µM | 13.3 µM | CCCCCCCCCCCCCCCCCC[C@@H](N)[C@@H](O)CO | 80.04% |  |
| 2.66 µM | 3.68 µM | 1.45 µM | 2.86 µM | 1.89 µM | 2.76 µM | CCCCCCCCCCCCCC[C@H](N)[C@H](O)CO | 81.1% |  |
| 2.79 µM | 3.3 µM | 2.94 µM | 2.93 µM | 1.89 µM | 24.2 µM | CCCCCCCCCCCCCCC(N)CN (stereo not drawn) | 93.5% |  |
| 30.4 µM | 29.3 µM | 18 µM | 24.2 µM | 23.8 µM | 20.8 µM | CCCCCCCCCCCCCC[C@H](NC(=O)OC(C)(C)C)[C@H](O)CO | 45.2% |  |
|  |  |  |  |  |  | COc1ccc2c(c1)c(CC(=O)O)c(C)n2C(=O)c1ccc(Cl)cc1 [INDOMETHACIN] |  | 53.3% |
